Screening results from PubChem BioAssay.
The list is not random: actives were taken first. Their share in the collection is about 1.2%.
CaV13 FRET inh – Disruptors of the CACNA1D IQ motif to Ca2+-dependent inactivation inhibitor domain association, primary screening, Förster resonance energy transfer in intact living …; HEK cells, CFP/YFP FRET ICDI-IQ, plate reader, 10 min; percent FRET-ratio fall versus neutral wells; inhibition, % at 12.3 µM; 340,000 compounds, 0.098% hits; AID 743397;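 active = mean replicate inhibition of at least 30% and at least 1% of replicates passing that level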;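 note: 0% = median of the neutral control wells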
ARNT-TACC3 inh – disruptors of human ARNT/TACC3 interaction. 390,000 compounds, 0.66% hits. AlphaScreen His-ARNT PAS-B/GST-TACC3 binding, luminescence; TACC3 fragment carries E629A point mutation. Q9Y6A5. inhibition, % at 9.99 µM. AID 623870;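 active = mean inhibition of replicates at least 50% and at least half of replicates each reaching 50%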;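 note: 0% = complete ARNT plus TACC3 wells and 100% = ARNT alone without TACC3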
CAL PDZ FP-1 – blocks peptide binding to human CAL PDZ domain. purified CAL PDZ, TMR-peptide fluorescence polarization, 1 h. inhibition, % at 20 µM. 330,000 compounds, 0.02% hits. AID 504414;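 active = highest replicate inhibition of at least 40%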;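 note: plate controls were DMSO neutral control wells for no effect and unlabeled competitor peptide control wells for full effect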
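System: purified tagged CAL PDZ domain construct (CerCALP). Schedule: 1 h incubation at room temperature before polarization reading. Medium: 25 mM sodium phosphate pH 7.4, 150 mM NaCl, TCEP, IgG, Thesit. Read-out: percent inhibition from loss of millipolarization. Measured by: FP readout, S and P plane fluorescence. Probe or stimulus: fluorescent TMR peptide probe.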
CAL PDZ FP-2 – inhibitors of human CAL PDZ peptide binding; inhibition, % at 24.9 µM; 300,000 compounds, 0.92% hits; AID 602252; purified CAL PDZ, TMR-peptide fluorescence polarization, 1 h; Q9HD26;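 active = mean inhibition of at least 30% with at least half of replicates also reaching 30%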;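 note: 0% = DMSO neutral control and 100% = excess unlabeled competitor peptide PRC23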
* = called active by the depositor; . = no result given; + = active, no number.

SMILES	CaV13 FRET inh	ARNT-TACC3 inh	CAL PDZ FP-1	CAL PDZ FP-2
COc1ccc(S(=O)(=O)N(C)C[C@@H]2Oc3ccc(NS(C)(=O)=O)cc3CC(=O)N([C@@H](C)CO)C[C@H]2C)cc1	.	16	.	.
COc1ccc(NC(=O)c2cccc(N3C(=O)NC4CC3(C)Oc3ccccc34)c2)cc1 (stereo not drawn)	.	-1	.	-7
CCN(CC)CC(=O)Nn1c(C)nc2c(ncn2-c2ccccc2)c1=O	-4	8	0	51*
COCC#Cc1cnc2c(c1)C(=O)N([C@H](C)CO)C[C@@H](C)[C@H](CN(C)C(=O)Nc1cccc(F)c1)O2	.	0	.	.
Cc1ccc(Nc2cc(C)nn2-c2nc(C)cc(C)n2)cc1	-4	-1	-1	-5
C[C@H]1CN([C@@H](C)CO)C(=O)c2cc(NC(=O)Nc3ccc(F)cc3)ccc2O[C@@H]1CN(C)C(=O)Nc1ccccc1	.	-5	.	.
O=S(=O)(c1ccccc1)N1CCN=C1SCc1ccc(Cl)cc1	2	0	-1	44*
COc1ccc(-c2nnc(NC(=O)C3CCCN3S(=O)(=O)c3cccs3)o2)cc1 (stereo not drawn)	-2	24	-2	-2
Cc1c(Nc2nc3ccccc3nc2N2CCN(c3ccccc3)CC2)c(=O)n(-c2ccccc2)n1C	-3	2	-3	-3
CCCC(=O)NC1=C(Cl)C(=O)c2ccccc2C1=O	-2	25*	6	-1
O=C(c1nc2ccc(Cl)cn2c1CN1CCC(CO)CC1)N1CCc2ccccc2C1	-10	-1	0	38*
CCOC(=O)c1ccc(S(=O)(=O)N2CCN(S(=O)(=O)CC)CC2)cc1	-3	4	-2	65*
CC=Cc1ccc2n(c1=O)C[C@H]1[C@H](CO)[C@@H](C(=O)NCc3ccncc3)N(Cc3ccncc3)[C@@H]21 (mixture of isomers)	.	-41	.	.
COc1cc(/C=N/NC(=O)c2ccc(CN3C(=O)c4cccc5cccc3c45)cc2)cc(OC)c1O	-1	2	6	50*
C[C@@H]1CN([C@H](C)CO)C(=O)c2cc(NC(=O)Cn3cnnn3)ccc2O[C@H]1CN(C)C	.	-6	.	.
CCCCS(=O)(=O)N1CCCC(C(=O)Oc2ccccc2)C1 (stereo not drawn)	-3	-2	.	66*
C[C@H]1CN([C@@H](C)CO)C(=O)c2cccc(NS(=O)(=O)c3cn(C)cn3)c2O[C@@H]1CN(C)C(=O)NC1CCCCC1	.	-7	.	.
C[C@H](NC(=O)C[C@@H]1C[C@H]2c3cc(NC(=O)NC4CCCCC4)ccc3O[C@H]2[C@H](CO)O1)c1ccccc1	.	-1	.	.
CC1CCc2c(sc3nc(CSc4nnnn4C)[nH]c(=O)c23)C1 (stereo not drawn)	-7	-10	-2	60*
C[C@@H]1CN([C@H](C)CO)C(=O)Cc2cc(NC(=O)CCN3CCOCC3)ccc2O[C@H]1CN(C)C(=O)NC1CCCCC1	.	-8	.	.
O=C(CCN1CCN(C(c2ccccc2)c2ccccc2)CC1)N/N=C/c1ccc(O)cc1O	-3	45*	4	-2
Cc1cc2nc3c(=O)[nH]c(=S)[nH]c3nc2cc1NC(=O)C(F)(F)F	-26	70*	-1	3
CC(C)Nc1nc(NC(C)C)nc(N(C)C(N)=O)n1	.	-4	0	.
COc1ccc(C(=O)NCc2nnc(SCC(=O)Nc3ccccc3OC)o2)cc1	-2	4	-1	56*
CCOC(=O)Cc1nnc(NC(=O)C(CC)Sc2nncn2C)s1 (stereo not drawn)	-8	-2	1	2
SMILES	CaV13 FRET inh	ARNT-TACC3 inh	CAL PDZ FP-1	CAL PDZ FP-2
CC(C)(C)OC(=O)N1CCC(C(=O)N[C@@H](Cc2c[nH]c3ccccc23)C(=O)O)CC1	-5	-8	.	8
CC(C)NC(=O)N[C@H]1CC[C@@H](CCNC(=O)C2CCC2)O[C@H]1CO	.	-7	.	.
CN1[C@@H]2c3ccc(-c4ccccc4)c(=O)n3C[C@H]1[C@H](CO)[C@H]2C(=O)Nc1nccs1	.	0	.	.
Cc1cc2oc3cc(NCCC4CCCN4C)ccc3c(=O)c2cc1C (stereo not drawn)	77*	-4	-3	-4
CCOc1ccc(N=Cc2c(C)[nH]n(-c3nc4ccccc4[nH]3)c2=O)cc1	-16	72*	-2	0
Cc1cccc(C(=O)OCC(=O)N2CCc3ccccc3C2)c1O	-6	2	-6	-3
Clc1ccc(SCc2csc(N3CCOCC3)n2)cc1	-4	-2	0	-2
C[C@H]1CN([C@@H](C)CO)C(=O)c2cc(NC(=O)CCCN(C)C)ccc2O[C@@H]1CN(C)Cc1ccc(-c2ccccc2)cc1	.	9	.	.
O=C(COC(=O)c1cnccn1)Nc1ncc(C(F)(F)F)cc1Cl	-7	-4	-1	55*
CO[C@@H]1CN(C)C(=O)c2cc(NC(=O)c3cccc(F)c3)ccc2OC[C@H](C)N(CC2CC2)C[C@@H]1C	.	-6	.	.
Cc1ccc(N2CC(C(=O)NC3=NCCS3)CC2=O)cc1C (stereo not drawn)	-2	-1	0	-13
O=C(Nc1ccc(F)cc1)c1cc(Cl)sc1Cl	.	4	27	87*
CN(C(=O)CSc1cn(CC(=O)N2CCOCC2)c2ccccc12)c1ccccc1	-3	-6	-1	35*
O=C(O)c1ccccc1C(=O)Nc1ccccc1	-5	-13	-1	0
CCN(CC)CCN1C(=O)C(=O)/C(=C(/O)c2c(C)[nH]c(C(=O)OC)c2C)C1c1ccccc1 (stereo not drawn)	-5	.	-3	-8
O=C(O)C(Cc1ccccc1)N1C(=O)/C(=C/c2cccs2)SC1=S (stereo not drawn)	-1	38	-1	-4
Cc1cc(C(=O)COC(=O)c2ccc([N+](=O)[O-])o2)c(C)n1CC1CCCO1 (stereo not drawn)	-1	11	-1	16
CCOc1ccc(CC(=O)NCC(=O)NCc2cc(=O)n(C)c(=O)n2C)cc1	-3	-5	-1	-2
CCOC(=O)/C(=C\C=C1/Sc2cc(OCC)c(OCC)cc2N1CC)C(C)=O	-5	51*	0	1
Clc1ccc(-c2cnnc(-c3ccccn3)n2)cc1	-9	61*	-1	-4
Cc1noc(C)c1S(=O)(=O)N(C)C[C@@H]1OCCCC[C@@H](C)Oc2ccc(NS(C)(=O)=O)cc2C(=O)N([C@H](C)CO)C[C@@H]1C	.	-6	.	.
O=C(CSc1nnnn1-c1cccc2ccccc12)Nc1ccc(C(=O)O)cc1	-5	-6	0	-4
Cc1cc(C)nc(NCC(O)CNc2ccccc2C)n1 (stereo not drawn)	.	0	-1	62*
N#C[C@H]1N[C@@H](CO)[C@H]1c1ccccc1	.	-4	.	.
C[C@H](CO)N1C[C@H](C)[C@@H](CN(C)C(=O)CCN(C)C)OCc2ccccc2-c2c(n(C)c3ccccc23)C1=O	.	5	.	.
O=Cc1ccc(OC(=O)/C=C/c2ccccc2)cc1	-12	2	0	79*
CC(C)Cn1c(N)c(C(=O)COC(=O)c2cc(F)cc(F)c2)c(=O)n(C)c1=O	-6	-17	-3	36*
